From ChEMBL document CHEMBL3259625 (ACS Med Chem Lett, 2014)

Key:
[1] = (§1) Half life in rat liver microsomes at 1 uM by LC-MS/MS analysis in presence of NADPH; assay type: ADME; settings: liver microsomes
In short: (§2)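 Microsomal stability was measured in human, rat and mouse liver microsomes, with sunitinib run in parallel as the reference compound.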

[2] = test system: Liver microsome; assay: (§3) Half life in human liver microsomes at 1 uM by LC-MS/MS analysis in presence of NADPH; assay type: ADME; settings: microsomes, 1 µM; in short: as §2
[3] = test system: Liver; assay: (§4) Half life in mouse liver microsomes at 1 uM by LC-MS/MS analysis in presence of NADPH; assay type: ADME; settings: microsomes, 1 µM; in short: as §2
[4] = target: T1, Cytochrome P450 1A2 (Homo sapiens, UniProt P05177); assay: (§5) Inhibition of CYP1A2 in human liver microsomes assessed as phenacetin […] to acetaminophen at 1 uM after 10 mins in presence of NADPH; assay type: ADME; settings: microsomes, 10 min, 1 µM
T1 sequence (P05177 whole entry): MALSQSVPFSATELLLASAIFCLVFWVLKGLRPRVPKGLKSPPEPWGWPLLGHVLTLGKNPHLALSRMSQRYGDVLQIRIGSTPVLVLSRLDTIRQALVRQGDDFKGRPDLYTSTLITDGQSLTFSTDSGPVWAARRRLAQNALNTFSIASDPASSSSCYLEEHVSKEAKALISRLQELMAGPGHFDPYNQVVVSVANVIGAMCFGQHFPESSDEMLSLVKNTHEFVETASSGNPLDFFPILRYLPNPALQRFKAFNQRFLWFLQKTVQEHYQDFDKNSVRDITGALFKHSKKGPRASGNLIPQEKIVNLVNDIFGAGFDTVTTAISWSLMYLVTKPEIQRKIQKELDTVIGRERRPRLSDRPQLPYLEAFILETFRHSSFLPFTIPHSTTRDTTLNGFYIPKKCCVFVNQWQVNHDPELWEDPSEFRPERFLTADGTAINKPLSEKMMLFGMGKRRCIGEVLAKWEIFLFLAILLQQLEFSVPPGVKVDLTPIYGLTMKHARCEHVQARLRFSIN

[5] = target: Cytochrome P450 2D6 (Homo sapiens, UniProt P10635); assay: (§6) Inhibition of CYP2D6 in human liver microsomes assessed as bufuralol hydroxylation to 4'-hydroxybufuralol at 1 uM after 10 mins in presence of NADPH; assay type: ADME; settings: microsomes, 10 min, 1 µM
Sequence of Cytochrome P450 2D6 (P10635 whole entry): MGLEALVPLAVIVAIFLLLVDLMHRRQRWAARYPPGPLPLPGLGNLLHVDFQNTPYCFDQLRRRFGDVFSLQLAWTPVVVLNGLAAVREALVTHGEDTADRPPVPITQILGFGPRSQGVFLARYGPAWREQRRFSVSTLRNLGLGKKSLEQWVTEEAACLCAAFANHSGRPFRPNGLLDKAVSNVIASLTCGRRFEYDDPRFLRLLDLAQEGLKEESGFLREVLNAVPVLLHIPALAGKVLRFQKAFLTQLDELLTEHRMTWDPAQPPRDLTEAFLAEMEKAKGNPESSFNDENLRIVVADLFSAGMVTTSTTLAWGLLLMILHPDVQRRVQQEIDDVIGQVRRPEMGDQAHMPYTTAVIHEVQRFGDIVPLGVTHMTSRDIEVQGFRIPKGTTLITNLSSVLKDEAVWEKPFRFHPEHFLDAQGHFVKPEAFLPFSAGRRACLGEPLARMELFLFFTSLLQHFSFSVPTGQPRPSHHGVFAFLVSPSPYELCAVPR

[6] = test system: Liver microsome; assay: as §1; assay type: ADME; settings: microsomes, 1 µM; in short: as §2
[7] = target: Cytochrome P450 2C9 (Homo sapiens, UniProt P11712); assay: (§7) Inhibition of CYP2C9 in human liver microsomes assessed as tolbutamide hydroxylation to hydroxytolbutamide at 1 uM after 10 mins in presence of NADPH; assay type: ADME; settings: microsomes, 10 min, 1 µM
Sequence of Cytochrome P450 2C9 (P11712 whole entry): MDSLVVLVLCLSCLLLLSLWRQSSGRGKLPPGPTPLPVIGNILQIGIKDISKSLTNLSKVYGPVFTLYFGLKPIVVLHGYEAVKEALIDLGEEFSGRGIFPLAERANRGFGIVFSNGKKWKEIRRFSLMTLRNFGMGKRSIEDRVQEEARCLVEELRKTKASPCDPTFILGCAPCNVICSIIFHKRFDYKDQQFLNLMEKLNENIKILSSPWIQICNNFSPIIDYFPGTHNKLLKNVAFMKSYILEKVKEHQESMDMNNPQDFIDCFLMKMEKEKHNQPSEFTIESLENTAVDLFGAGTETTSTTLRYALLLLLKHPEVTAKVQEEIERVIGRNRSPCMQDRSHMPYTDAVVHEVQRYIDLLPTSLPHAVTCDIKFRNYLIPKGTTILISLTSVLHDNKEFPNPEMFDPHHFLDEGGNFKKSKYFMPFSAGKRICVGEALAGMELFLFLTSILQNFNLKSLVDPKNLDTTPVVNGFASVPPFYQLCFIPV

[8] = target: Cytochrome P450 3A4 (Homo sapiens, UniProt P08684); assay: (§8) Inhibition of CYP3A4 in human liver microsomes assessed as midazolam hydroxylation to 1'-hydroxymidazolam at 1 uM after 10 mins in presence of NADPH; assay type: ADME; settings: microsomes, 10 min, 1 µM
Sequence of Cytochrome P450 3A4 (P08684 whole entry): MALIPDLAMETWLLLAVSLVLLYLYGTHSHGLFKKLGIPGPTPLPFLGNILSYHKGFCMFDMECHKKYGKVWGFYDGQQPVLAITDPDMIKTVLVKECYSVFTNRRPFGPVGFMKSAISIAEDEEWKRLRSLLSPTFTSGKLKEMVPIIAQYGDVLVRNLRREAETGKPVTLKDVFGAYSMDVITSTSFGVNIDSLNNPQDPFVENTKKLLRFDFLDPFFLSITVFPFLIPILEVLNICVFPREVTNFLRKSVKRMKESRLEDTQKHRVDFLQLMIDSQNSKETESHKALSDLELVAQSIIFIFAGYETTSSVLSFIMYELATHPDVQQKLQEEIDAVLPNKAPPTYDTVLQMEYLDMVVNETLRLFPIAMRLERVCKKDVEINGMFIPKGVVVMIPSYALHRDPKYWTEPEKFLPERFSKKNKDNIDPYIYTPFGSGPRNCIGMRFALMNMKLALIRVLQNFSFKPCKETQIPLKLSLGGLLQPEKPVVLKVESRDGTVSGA

[9] = test system: Trypanosoma cruzi; assay: Antitrypanosomal activity against trypomastigotes of Trypanosoma cruzi CA-I/72 infected in mouse C2C12 cells after 72 hrs; assay type: functional, organism-based; settings: CA-I/72, C2C12, 72 h
In short: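 EC50 derived from dose–response curves against T. cruzi in infected mouse C2C12 myoblasts.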

[10] = target: T2, CYP1A2 (Homo sapiens, UniProt P05177); assay: as §5; assay type: ADME; settings: liver microsomes, probe phenacetin
T2 sequence (P05177 whole entry): T1 sequence (P05177 whole entry)

[11] = target: CYP2D6 (Homo sapiens, UniProt P10635); assay: as §6; assay type: ADME; settings: liver microsomes, probe bufuralol
Sequence of CYP2D6 (P10635 whole entry): as the sequence (P10635 whole entry) above

[12] = target: CYP2C9 (Homo sapiens, UniProt P11712); assay: as §7; assay type: ADME; settings: liver microsomes, probe tolbutamide
Sequence of CYP2C9 (P11712 whole entry): as the sequence (P11712 whole entry) above

[13] = target: CYP3A4 (Homo sapiens, UniProt P08684); assay: as §8; assay type: ADME; settings: liver microsomes, probe midazolam
Sequence of CYP3A4 (P08684 whole entry): as the sequence (P08684 whole entry) above

[14] = as §3; assay type: ADME; settings: liver microsomes; in short: as §2
[15] = as §4; assay type: ADME; settings: liver microsomes; in short: as §2

| half-life at 1 µM [1] [min] | t1/2 [2] [min] | t1/2 [3] [min] | inhibition (INH) [4] [%] | inhibition (INH) [5] [%] | t1/2 [6] [min] | inhibition (INH) [7] [%] | inhibition (INH) [8] [%] | EC50 [9] [nM] | inhibition at 10 min, 1 µM [10] [%] | inhibition at 10 min, 1 µM [11] [%] | inhibition at 10 min, 1 µM [12] [%] | inhibition at 10 min, 1 µM [13] [%] | half-life at 1 µM [14] [min] | half-life at 1 µM [15] [min] | Structure (SMILES) |
| --- | --- | --- | --- | --- | --- | --- | --- | --- | --- | --- | --- | --- | --- | --- | --- |
| 20 | 18 | 27 |  |  |  |  |  |  |  |  |  |  |  |  | O=C(N[C@H](Cc1c[nH]c2ccccc12)C(=O)Nc1ccncc1)c1ccc(-c2cccc(F)c2)cc1F |
|  | 17 |  | 3 | 47 | 17 | 92 | 74 | 1.3 |  |  |  |  |  |  | O=C(N[C@H](Cc1c[nH]c2ccccc12)C(=O)Nc1ccncc1)c1ccc(-c2cc(F)ccc2F)cc1F |
|  | 18 | 39 |  |  |  |  |  |  |  |  |  |  |  |  | O=C(N[C@H](Cc1c[nH]c2ccccc12)C(=O)Nc1ccncc1)c1ccc(-c2ccc(F)c(F)c2)cc1F |
| 39 |  |  |  |  |  |  |  | 2.9 | -4 | 27 | 92 | 24 | 45 | 69 | O=C(N[C@H](Cc1c[nH]c2ccccc12)C(=O)Nc1ccncc1)c1ccc(-c2ccc(C(F)(F)F)c(F)c2)cc1F |
| 24 |  |  |  |  |  |  |  | 0.47 | 10 | 74 | 96 | 86 | 8 | 11 | O=C(N[C@H](Cc1c[nH]c2ccccc12)C(=O)Nc1ccncc1)c1ccc(N2CCN(c3cccc(C(F)(F)F)c3)CC2)cc1F |
| 30 |  |  |  |  |  |  |  | 0.6 | -9 | 21 | 84 | 38 | 25 | 34 | O=C(N[C@H](Cc1c[nH]c2ccccc12)C(=O)Nc1ccncc1)c1ccc(-c2ccc(OCc3ccc(F)cc3F)c(F)c2)cc1F |
| 53 |  |  |  |  |  |  |  | 9.2 | -26 | -17 | 41 | 15 | 29 | 51 | O=C(N[C@H](Cc1c[nH]c2ccccc12)C(=O)Nc1ccncc1)c1ccc(-c2ccc(OCc3ccc(F)cc3)c(C(F)(F)F)c2)cc1F |
